Reference: ChEMBL document CHEMBL3425408, “Design, synthesis, in vitro, and in vivo anticancer and antiangiogenic activity of novel 3-arylaminobenzofuran derivatives targeting the colchicine site on tubulin” (J Med Chem, 2015)
Active and inactive are the calls of the source. No cut-off for these calls is given here.

What was measured:
HeLa = test: Antiproliferative activity against human HeLa cells after 72 hrs by (3-(4,5-dimethylthiazol-2-yl)-2,5-diphenyltetrazolium bromide test; type: functional, cell-based
[1] = Antiproliferative activity against human HL60 cells after 72 hrs by (3-(4,5-dimethylthiazol-2-yl)-2,5-diphenyltetrazolium bromide test; type: functional, cell-based; details: HL-60, 72 h
Procedure, shortened: (§1)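 Jurkat, RS4;11 and HL-60 cells grown in RPMI-1640; MCF-7, A549, HeLa and HT-29 cells grown in DMEM; both media with 10% FBS and penicillin/streptomycin. 8 × 10^3 cells per well were preincubated 18 h at 37 °C, 5% CO2, then exposed 72 h to a concentration range (DMSO ≤0.25%). Read-out was MTT; IC50 was taken against cells given the maximum DMSO. Mean ± SE of at least three experiments.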

HT-29 = test: Antiproliferative activity against human HT-29 cells after 72 hrs by (3-(4,5-dimethylthiazol-2-yl)-2,5-diphenyltetrazolium bromide test; type: functional, cell-based; details: HT-29, 72 h
Jurkat = test: Antiproliferative activity against human Jurkat cells after 72 hrs by (3-(4,5-dimethylthiazol-2-yl)-2,5-diphenyltetrazolium bromide test; type: functional, cell-based; procedure, shortened: as §1
A549 = test: Antiproliferative activity against human A549 cells after 72 hrs by (3-(4,5-dimethylthiazol-2-yl)-2,5-diphenyltetrazolium bromide test; type: functional, cell-based; details: A549, 72 h
[2] = Antiproliferative activity against human RS4:11 cells after 72 hrs by (3-(4,5-dimethylthiazol-2-yl)-2,5-diphenyltetrazolium bromide test; type: functional, cell-based; details: RS4-11, 72 h; procedure, shortened: as §1
MCF7 = test: Antiproliferative activity against human MCF7 cells after 72 hrs by (3-(4,5-dimethylthiazol-2-yl)-2,5-diphenyltetrazolium bromide test; type: functional, cell-based; details: MCF7, 72 h
Mus musculus = test: In vivo antitumor activity against mouse BNL 1ME A.7R.1 cells allografted in Balb/c mouse assessed as reduction in tumor growth at 5 mg/kg, ip up to 8 days relative to vehicle treated control; type: functional, organism-based; design: dose 5 mg/kg
Procedure, shortened: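 Male Balb/c mice, 8 weeks old, received 10^7 BNL 1ME A.7R.1 cells in 200 μL PBS subcutaneously in the dorsal region. Mice were randomised into groups of 5 and dosed ip daily from day 2. Vehicle was 0.9% NaCl with 5% PEG 400 and 0.5% Tween 80, at 7 μL/g. Tumours were measured daily by caliper for 7 days; V = AB²/2.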

HUVEC = test: Cytotoxicity against human HUVEC cells after 72 hrs by MTT assay; type: cell-based
Procedure, shortened: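 HUVECs were isolated from umbilical cord veins, kept in M200 with low-serum growth supplement and used at passages 1–6. […] Mean ± SEM of three separate experiments.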

MDA-MB-231 = test: Cytotoxicity against human MDA-MB-231 cells after 72 hrs by MTT assay; type: functional, cell-based; details: MDA-MB-231, 72 h
Tubulin = Tubulin (Bos taurus, UniProt Q6B856+Q862L2+Q862F3); test: Inhibition of bovine brain tubulin assembly after 20 mins incubation by spectrophotometric analysis
Procedure, shortened: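 Bovine brain tubulin (10 μM) was preincubated with varying compound concentrations in glutamate buffer at 30 °C, then chilled to 0 °C. GTP was added to 0.4 mM final and the mixture warmed to 30 °C in cuvettes.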

Row | Structure (SMILES) | IC50 (HeLa) [µM] | IC50 [1] [µM] | IC50 (HT-29) [µM] | IC50 (Jurkat) [µM] | IC50 (A549) [µM] | IC50 [2] [µM] | IC50 (MCF7) [µM] | inhibition (Mus musculus) | IC50 (HUVEC) [µM] | IC50 (MDA-MB-231) [µM] | IC50 (Tubulin) [µM]
1 | CCOC(=O)c1oc2ccc(OC)cc2c1Nc1cc(OC)c(OC)c(OC)c1 | 1.26 | 3.4 | 1.4 | 2.3 | 8.9 | 0.19 | 2.9 | – | – | – | –
2 | COC(=O)c1oc2ccccc2c1Nc1cc(OC)c(OC)c(OC)c1 | 0.26 | 4.4 | 0.93 | 4.1 | 5.28 | 0.43 | 7.8 | – | – | – | –
3 | COc1ccc(/C=C\c2cc(OC)c(OC)c(OC)c2)cc1OP(=O)(O)O | – | – | – | – | – | – | – | Active | – | – | –
4 | CCOC(=O)c1oc2c(OCC)cccc2c1Nc1cc(OC)c(OC)c(OC)c1 | 3.28 | 5.5 | 5.3 | 9.1 | 7.25 | 3 | > 10 | – | – | – | –
5 | CCOc1cccc2c(Nc3cc(OC)c(OC)c(OC)c3)c(C(=O)OC)oc12 | 2.53 | 4.2 | 3.2 | 3.7 | 8.9 | 0.4 | > 10 | – | – | – | –
6 | COC(=O)c1oc2c(O)c(OC)ccc2c1C(=O)c1cc(OC)c(OC)c(OC)c1 | – | – | – | – | – | – | – | – | 0.001 | 0.001 | –
7 | CCOC(=O)c1oc2c(OC)cccc2c1Nc1cc(OC)c(OC)c(OC)c1 | 0.27 | 0.59 | 0.11 | 0.29 | 1.1 | 0.23 | 2.1 | – | – | – | 6.4
8 | COC(=O)c1oc2ccc(OC)cc2c1Nc1cc(OC)c(OC)c(OC)c1 | 0.25 | 0.47 | 0.24 | 0.21 | 1.57 | 0.039 | 7.9 | – | – | – | 7.5
9 | CCOC(=O)c1oc2ccccc2c1Nc1cc(OC)c(OC)c(OC)c1 | 1.33 | 2.5 | 1.6 | 0.18 | 5.47 | 0.3 | 6.6 | – | – | – | –
10 | COC(=O)c1oc2c(OC)cccc2c1Nc1cc(OC)c(OC)c(OC)c1 | 0.13 | 0.32 | 0.29 | 0.03 | 1.27 | 0.001 | 0.52 | – | – | – | 7.6
11 | COC(=O)c1oc2cccc(OC)c2c1Nc1cc(OC)c(OC)c(OC)c1 | > 10 | > 10 | > 10 | > 10 | > 10 | > 10 | > 10 | – | – | – | –
12 | COc1ccc(/C=C\c2cc(OC)c(OC)c(OC)c2)cc1O [COMBRETASTATIN A4] | – | 0.001 | – | – | – | 0.0008 | – | – | – | – | –
13 | CCOC(=O)c1oc2cccc(OC)c2c1Nc1cc(OC)c(OC)c(OC)c1 | > 10 | > 10 | > 10 | > 10 | > 10 | > 10 | > 10 | – | – | – | –
